# Assay outcomes deposited in PubChem by several laboratories.
# Ba/F3 V617F tox: loss of viability in JAK2V617F-driven Ba/F3 cells; 220,000 compounds, 1.1% hits; Ba/F3 EpoR-JAK2V617F viability, ATP luminescence; inhibition, % at 5.6 µM; AID 1446;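 active = inhibition above the campaign mean plus 3 SD over all tested compounds, cut at about 24% in these data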;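 note: cytokine-independent growth of Ba/F3 cells driven by EpoR plus mutant JAK2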
# IEC-6 cytotox: IEC-6 cytotoxicity, counter-screen for KLF5 inhibitors; luminescence viability; inhibition, % at 5 µM; 290,000 compounds, 0.78% hits; AID 1825; in the data active = inhibition above about 22%
# bCat nuc transl: modulators of beta-catenin nuclear translocation; HeLa beta-catenin nuclear translocation, immunofluorescence imaging; nuclear translocation activity, % at 5 µM; 190,000 compounds, 0.3% hits;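 active = nuclear translocation activity above 50% at 5 µM, with a well cell count of 50 or more; inconclusive = wells under 50 cells across six images, flagged as toxic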;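 note: per-cell ratio of nuclear to cytoplasmic median beta-catenin stain intensity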
#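 Technique: fluorescence imaging of beta-catenin antibody stain plus DAPI / Material: human HeLa cell line / Incubation: compound treatment 24 h, 37°C, 5% CO2 / Read-out basis: % activation of per-cell nuclear versus cytoplasmic median beta-catenin signal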
# APP 5UTR inh: APP translation inhibition | AID 1285 | 190,000 compounds, 0.82% hits | SH-SY5Y APP 5'UTR-luciferase reporter, luminescence | inhibition, % at 2 µM;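 active = inhibition above a set limit, derived from the sample mean plus 3 SD, cut at about 45% in these data; inconclusive = one replicate passes the limit while the other fails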
# BaF3 tox: counter-screen for JAK2V617F inhibitors: parental Ba/F3 viability inhibitors; CellTiter-Glo ATP luminescence; inhibition, % at 5.6 µM; 220,000 compounds, 1.1% hits; AID 1486;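 active = inhibition above a per-campaign cutoff, the mean inhibition of all tested compounds plus 3 SD, cut at about 27% in these data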
# MT stabilizer: stabilizes microtubules in HeLa cells; 200,000 compounds, 0.83% hits; AID 2205; % tubulin-high responders, % at 10 µM; HeLa tubulin immunostaining HCS, 24 h; share of cells brighter than vehicle mean+2SD;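 active = plate Z-score above 3 for both tubulin-high and condensed-nucleus cell shares, with cell loss under 80%, at 10 µM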;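 note: anti alpha tubulin signal scored within the nucleus-defined area of each cell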
# Hits are given with their value; i = inactive; ? = inconclusive; nt = not tested or not shown. An excerpt weighted towards active compounds, which were near 2.2% of everything screened.
SMILES,Ba/F3 V617F tox,IEC-6 cytotox,bCat nuc transl,APP 5UTR inh,BaF3 tox,MT stabilizer
O=C(N/N=C/c1ccc2c(c1)OCO2)c1sc2cc(Cl)ccc2c1Cl,i,i,i,i,i,19
COc1cc(C2C3=C(CCCC3=O)Nc3ccc4ncccc4c32)ccc1O (centres undefined),i,i,i,i,i,33
CSCC[C@H](NC(=O)N1C[C@H]2C[C@@H](C1)c1cccc(=O)n1C2)C(=O)Nc1ccc(NC(C)=O)cc1,nt,i,nt,nt,nt,nt
COCC1CCCCN1C(=O)c1cccc(OC2CCN(S(C)(=O)=O)CC2)c1 (centres undefined),nt,i,nt,nt,nt,nt
CC(C)C(OC(=O)CN1C(=O)c2ccccc2C1=O)C(=O)NC1CCCCC1 (centres undefined),nt,i,nt,nt,nt,nt
CC1SCC(NC(=O)c2ccc(Cl)cc2)CS1 (centres undefined),i,i,i,nt,46,nt
Cc1ccc(NC(=O)CN2C(=O)S/C(=C\C(=O)Nc3ccc(Cl)cc3)C2=O)cc1,i,i,i,i,73,i
COC(=O)c1ccc(N2CCN(S(=O)(=O)c3ccc4ccccc4c3)CC2)c([N+](=O)[O-])c1,i,i,i,nt,i,i
O=C(C[n+]1ccccc1)c1ccc(-c2ccccc2)cc1,i,i,i,i,i,i
O=C(CC1(CC2=NS(=O)(=O)c3ccccc3N2)CCCC1)NCCc1ccccc1,nt,i,nt,nt,nt,nt
Cc1onc(-c2ccccc2Cl)c1C(=O)N1CCN(c2cccc(Cl)c2)CC1,nt,nt,nt,i,nt,20
C=CCNc1nc2c(c(=O)n(C)c(=O)n2C)n1CCCCCC,40,i,i,i,55,i
COc1cc(/C=N/NC(=O)c2cc(-c3cccs3)nc3ccccc23)ccc1O,i,i,i,nt,i,nt
CCCCOc1ccc(C(=O)C(CN2CCOCC2)c2ccccc2)cc1 (centres undefined),i,i,?,i,i,i
COc1ccc(NC(=O)c2ccccc2-c2ccccc2C(=O)O)cc1,nt,i,nt,nt,nt,nt
Fc1ccccc1/C=N/NC(=S)Nc1ccc(Cl)cc1Cl,i,i,?,93.8,i,16.7
COc1ccc(C2NC(=O)c3ccccc3N2)cc1OC (centres undefined),i,i,nt,i,i,i
CCN(CC)C(=O)Cn1cc(S(=O)(=O)CC(=O)Nc2ccccc2C)c2ccccc21,nt,i,nt,nt,nt,nt
O=C(CSc1nc2ccccc2n1Cc1ccc(Cl)cc1)N/N=C/c1ccc(C(=O)O)cc1,i,i,i,54,i,i
CCOC(=O)c1ccc(NC(=O)Nc2ccc(Cl)cn2)cc1,i,i,i,i,i,i
COc1ccc(-c2cc(-c3cccs3)nc(OC)c2C#N)cc1OC,i,i,50,i,i,9.6
COc1ccc(CNc2ncnc3c2[nH]c2ccccc23)cc1,i,i,i,nt,i,nt
Nc1nc(N)c2c(ccc3nccc32)[nH]1,94,71,i,nt,102,nt
Cc1ccc(NCCc2ccc(C)nc2)cc1,i,i,i,53,i,i
Cc1[nH]n(-c2cccc(Cl)c2)c(=O)c1C=NCC(C)C,i,i,i,i,i,i
SMILES,Ba/F3 V617F tox,IEC-6 cytotox,bCat nuc transl,APP 5UTR inh,BaF3 tox,MT stabilizer
COc1ccc(S(=O)(=O)N2CC(C)N(C(=O)N(C)C)C2C)cc1 (centres undefined),nt,i,nt,nt,nt,nt
COc1ccc(-n2c(=O)c3ccccc3n(CC(=O)OCc3ccccc3)c2=O)cc1OC,i,i,i,i,i,i
O=C(O)CSc1ncnc2sc3c(c12)CCC3,i,i,i,i,i,i
Cn1c(=O)c2c(ncn2CC(=O)N2CCc3ccccc3C2)n(C)c1=O,i,i,i,54.1,i,i
CCc1cc(-c2n[nH]c(C)c2-c2nc3ccccc3n2C)c(O)cc1O,i,i,i,i,i,14
CCCOc1ccc(OCCSc2nnc(N)s2)cc1,23.5,i,i,i,40.4,i
NC(=O)NC(CC(=O)OCC(=O)NC(=O)NCc1ccco1)c1ccc(Cl)cc1 (centres undefined),i,i,i,55,i,i
COc1cccc(OCc2nc3ncc(Br)cc3[nH]2)c1,i,i,i,i,i,36
CCC(=O)N/N=C/c1ccc(-c2ccc([N+](=O)[O-])cc2)o1,i,i,i,i,i,i
O=C(O)CSc1ncnc2sc3c(c12)CCCC3,i,i,i,i,90,i
CC(=O)CCn1cnc([N+](=O)[O-])n1,i,i,i,i,i,i
Nc1cccnc1S(=O)(=O)c1ccccc1,nt,i,nt,nt,nt,nt
CCN1CCN(C(=O)CCc2nnc(CCc3ccccc3OC)o2)[C@@H](C)C1=O,nt,i,nt,nt,nt,nt
CCOc1ccccc1CN1CCN(Cc2ccc(C)o2)C(CCO)C1 (centres undefined),i,i,i,i,80,i
Cc1ccc2[nH]c(=O)c(CN(CC3CCCO3)C(=S)Nc3ccccc3)cc2c1 (centres undefined),i,i,i,i,i,12
COCCN(CCOC)C(=O)c1ccc(CSc2nc3ccccc3s2)cc1,nt,i,nt,nt,nt,nt
O=[N+]([O-])c1ccc(Nc2c3ccccc3nc3ccccc23)cc1,i,i,i,i,i,i
CCOc1ccc(S(=O)(=O)N2CCc3ccccc3C2)cc1,i,i,i,i,i,i
CCN(CC)C(=O)COc1ccc(-c2ccccc2)cc1,i,i,i,i,i,i
COc1cc2c(cc1OC)CN(C(=S)Nc1ccccc1)CC2,i,i,nt,i,33,i
COc1cccc(C(=O)N2CCC(C(=O)NCc3ccc(C)cc3)CC2)c1,nt,i,nt,nt,nt,nt
COc1ccc(/C=N/NC(=O)c2nc(-c3ccccc3)n(-c3ccccc3)n2)c(O)c1,i,i,i,49,i,i
COc1ccc(-c2cn3c(C)c(C(=O)Nc4cc(NC(C)=O)ccc4OC)sc3n2)cc1,49,i,i,i,44,34
CCOC(=O)C1CCCN(C(=O)c2cc3c(OC)c(OC)c(OC)cc3[nH]2)C1 (centres undefined),nt,i,nt,nt,nt,nt
CCCCN(CC)Cc1c(O)ccc2c(-c3ccccc3)cc(=O)oc12,i,i,i,nt,29,nt
CCN(CC)S(=O)(=O)c1ccc(C(=O)Nn2cnnc2)cc1,nt,i,nt,nt,nt,nt
O=C(COC(=O)c1cccs1)NCc1ccco1,nt,nt,i,nt,nt,nt
Cc1cc(/C=C2\Sc3ccccc3N2C)cc(C)[n+]1CC1CCCO1 (centres undefined),100,i,i,i,76,i
COc1ccc(-c2oc3ccc(-c4cc(OC)c(OC)c(OC)c4)cc3c2C#Cc2ccsc2)cc1,nt,i,nt,nt,nt,nt
COc1ccc2c(Cl)c(C(=O)N/N=C/c3ccc4c(c3)OCO4)sc2c1,i,i,i,i,i,i
